Source: ChEMBL document CHEMBL1157546, “3-(2-Aminocarbonylphenyl)propanoic acid analogs as potent and selective EP3 receptor antagonists. part 2: optimization of the side chains to improve in vitro and in vivo potencies” (Bioorg Med Chem, 2010)

Legend:
[1] = molecular target: T1, Prostaglandin E2 receptor EP3 subtype (Mus musculus, UniProt P30557); test: Displacement of [3H]PGE2 from mouse EP3 receptor expressed in CHO cell membrane; assay type: cell membranes
T1 sequence (P30557 whole entry): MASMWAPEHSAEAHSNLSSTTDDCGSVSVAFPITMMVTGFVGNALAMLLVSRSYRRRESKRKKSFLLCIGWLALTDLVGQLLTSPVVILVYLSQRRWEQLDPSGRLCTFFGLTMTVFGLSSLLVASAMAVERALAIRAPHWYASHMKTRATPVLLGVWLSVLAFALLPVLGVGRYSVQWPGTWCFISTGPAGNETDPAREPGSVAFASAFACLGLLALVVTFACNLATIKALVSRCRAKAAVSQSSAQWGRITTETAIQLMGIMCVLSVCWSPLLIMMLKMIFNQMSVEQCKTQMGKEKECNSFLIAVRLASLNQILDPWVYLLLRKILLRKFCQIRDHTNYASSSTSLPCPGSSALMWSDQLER

[2] = molecular target: T1, Prostaglandin E2 receptor EP3 subtype; test: Antagonist activity at mouse EP3 receptor expressed in CHO cells assessed as inhibition of PGE2-induced increase intracellular calcium level in presence of 1% BSA by fluorimetry; assay type: functional, cell-based
Outline: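 CHO cells expressing mouse EP3 seeded at 1 × 10⁴ cells/well and grown two days in 10% FBS/αMEM (37 °C, 5% CO2). Loaded 1 h with Fura 2/AM, indomethacin and 2.5 mM probenecid, rinsed, then held 1 h dark at room temperature in HBSS with 1% BSA and 10 mM HEPES. Compound added with 10 nM PGE2. Ca²⁺ read at 340/380 nm excitation, 500 nm emission; % inhibition relative to the PGE2 response without compound.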

[3] = tested on: Rattus norvegicus; test: Inhibition of PGE2-induced uterine contraction in intraduodenally dosed pregnant rat at 0.3 mg/kg; assay type: functional; conditions: route intraduodenal
Outline: (§1)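 Pregnant rats with uterine pressure recorded by transducer. Once spontaneous motility was stable, compound in 0.5% methylcellulose (5 mL/kg) or vehicle given intraduodenally. PGE2 given iv 30 min later.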

[4] = tested on: Rattus norvegicus; test: Inhibition of PGE2-induced uterine contraction in intraduodenally dosed pregnant rat at 1 mg/kg; assay type: functional; conditions: route intraduodenal; outline: as §1
[5] = AUC in rat at […], iv; assay type: ADME, organism-based; parameters: dose 1.2 mg/kg, route intravenous; conditions: plasma
[6] = AUC in rat at 13 mg/kg, po; assay type: ADME, organism-based; parameters: dose 13 mg/kg, route oral; conditions: plasma
[7] = Volume of distribution at steady state in rat at […], iv; assay type: ADME, organism-based; parameters: dose 1.2 mg/kg, route intravenous; conditions: in vivo, read-out: Vdss
[8] = Cmax in rat at 13 mg/kg, po; assay type: ADME, organism-based; parameters: dose 13 mg/kg, route oral; conditions: in vivo
[9] = Oral bioavailability in rat at 13 mg/kg, po; assay type: ADME, organism-based; conditions: in vivo
[10] = tested on: Rattus norvegicus; test: Inhibition of PGE2-induced uterine contraction in intraduodenally dosed pregnant rat at 0.1 mg/kg; assay type: functional; conditions: route intraduodenal; outline: as §1
[11] = AUC in rat at 11 mg/kg, po; assay type: ADME, organism-based; parameters: dose 11 mg/kg, route oral; conditions: plasma
[12] = Cmax in rat at 11 mg/kg, po; assay type: ADME, organism-based; parameters: dose 11 mg/kg, route oral; conditions: in vivo
[13] = Oral bioavailability in rat at 11 mg/kg, po; assay type: ADME, organism-based; conditions: in vivo
[14] = molecular target: T2, Prostaglandin E2 receptor EP1 subtype (Mus musculus, UniProt P35375); test: Displacement of [3H]PGE2 from mouse EP1 receptor expressed in CHO cell membrane; assay type: cell membranes
T2 sequence (P35375 whole entry): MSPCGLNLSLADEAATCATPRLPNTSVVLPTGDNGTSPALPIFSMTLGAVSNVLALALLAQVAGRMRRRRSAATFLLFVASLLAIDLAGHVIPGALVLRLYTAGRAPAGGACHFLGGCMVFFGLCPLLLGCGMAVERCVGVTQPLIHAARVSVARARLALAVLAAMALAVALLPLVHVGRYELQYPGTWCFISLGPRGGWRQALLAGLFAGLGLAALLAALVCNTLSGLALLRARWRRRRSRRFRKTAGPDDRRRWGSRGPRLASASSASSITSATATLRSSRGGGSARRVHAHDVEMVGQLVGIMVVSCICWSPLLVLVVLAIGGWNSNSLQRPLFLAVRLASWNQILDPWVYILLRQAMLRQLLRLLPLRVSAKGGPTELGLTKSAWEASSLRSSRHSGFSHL

[15] = molecular target: Prostaglandin E2 receptor EP2 subtype (Mus musculus, UniProt Q62053); test: Displacement of [3H]PGE2 from mouse EP2 receptor expressed in CHO cell membrane; assay type: cell membranes
[16] = molecular target: Prostaglandin E2 receptor EP4 subtype (Mus musculus, UniProt P32240); test: Displacement of [3H]PGE2 from mouse EP4 receptor expressed in CHO cell membrane; assay type: cell membranes
Prostaglandin E2 receptor EP4 subtype, sequence (P32240 whole entry): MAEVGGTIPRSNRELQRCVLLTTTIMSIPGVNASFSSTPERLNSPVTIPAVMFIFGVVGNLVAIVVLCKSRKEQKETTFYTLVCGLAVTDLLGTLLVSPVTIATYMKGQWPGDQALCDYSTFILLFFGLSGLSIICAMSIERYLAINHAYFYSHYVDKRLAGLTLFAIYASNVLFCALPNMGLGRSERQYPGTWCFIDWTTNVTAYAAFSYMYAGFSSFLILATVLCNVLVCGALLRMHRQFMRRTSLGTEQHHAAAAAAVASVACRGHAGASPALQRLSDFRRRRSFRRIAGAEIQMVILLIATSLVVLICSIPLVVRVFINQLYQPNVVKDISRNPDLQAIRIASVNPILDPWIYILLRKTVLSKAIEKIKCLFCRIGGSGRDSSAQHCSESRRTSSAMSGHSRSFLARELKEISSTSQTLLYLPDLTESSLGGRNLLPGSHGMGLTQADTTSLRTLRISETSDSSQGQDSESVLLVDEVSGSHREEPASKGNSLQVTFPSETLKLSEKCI

Prostaglandin E2 receptor EP2 subtype, sequence (Q62053 whole entry): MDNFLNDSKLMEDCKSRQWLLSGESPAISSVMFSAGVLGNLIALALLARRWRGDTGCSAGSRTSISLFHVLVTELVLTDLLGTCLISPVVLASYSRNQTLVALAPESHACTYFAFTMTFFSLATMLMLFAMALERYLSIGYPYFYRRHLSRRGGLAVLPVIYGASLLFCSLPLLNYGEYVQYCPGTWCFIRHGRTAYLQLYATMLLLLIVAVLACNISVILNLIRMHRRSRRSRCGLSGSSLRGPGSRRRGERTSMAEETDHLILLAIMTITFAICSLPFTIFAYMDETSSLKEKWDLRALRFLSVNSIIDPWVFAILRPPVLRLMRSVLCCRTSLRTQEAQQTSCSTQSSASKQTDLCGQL

Row | Ki [1] [nM] | IC50 [2] [nM] | SMILES | other results
1 | 0.46 | 16 | Cc1cc(C)cc(C(CC(C)C)NC(=O)c2cc(COc3ccc(C#N)cc3)ccc2CCC(=O)O)c1 (centres undefined) | –
2 | – | – | Cc1cc(C)cc(C(CC(C)C)NC(=O)c2cc(COc3ccccc3C)ccc2CCC(=O)O)c1 (centres undefined) | inhibition in vivo at 0.3 mg/kg [3]: 62%; inhibition in vivo at 1 mg/kg [4]: 83%
3 | – | – | Cc1cc(C)cc(C(CC(C)C)NC(=O)c2cc(COc3ccccc3)ccc2CCC(=O)O)c1 (centres undefined) | inhibition in vivo at 0.3 mg/kg [3]: 28%
4 | – | – | Cc1cc(C)cc(C(CC(C)C)NC(=O)c2cc(COc3cccc(F)c3)ccc2CCC(=O)O)c1 (centres undefined) | inhibition in vivo at 0.3 mg/kg [3]: 66%; inhibition in vivo at 1 mg/kg [4]: 84%; AUC [5]: 440 ng·h/mL; AUC [6]: 1090 ng·h/mL; Vd [7]: 1.32 L/kg; Cmax [8]: 390 ng/mL; bioavailability [9]: 23%
5 | 0.25 | 5.4 | Cc1cc(C)cc(C(CC(C)C)NC(=O)c2cc(COc3ccc(F)cc3)ccc2CCC(=O)O)c1 (centres undefined) | –
6 | 0.5 | 24 | COc1ccc(C(CC(C)C)NC(=O)c2cc(COc3ccccc3)ccc2CCC(=O)O)cc1OC (centres undefined) | –
7 | 0.67 | 3.7 | COc1ccc(C(CC(C)C)NC(=O)c2cc(COc3cccc(C#N)c3)ccc2CCC(=O)O)cc1OC (centres undefined) | –
8 | – | – | Cc1cc(C)cc(C(CC(C)C)NC(=O)c2cc(COc3cc(F)ccc3F)ccc2CCC(=O)O)c1 (centres undefined) | inhibition in vivo at 0.1 mg/kg [10]: 48%; inhibition in vivo at 0.3 mg/kg [3]: 93%; inhibition in vivo at 1 mg/kg [4]: 98%; AUC [5]: 470 ng·h/mL; AUC [11]: 850 ng·h/mL; Vd [7]: 1.43 L/kg; Cmax [12]: 520 ng/mL; bioavailability [13]: 19%
9 | 0.62 | 30 | Cc1cc(C)cc(C(CC(C)C)NC(=O)c2cc(COc3ccc(Cl)cc3)ccc2CCC(=O)O)c1 (centres undefined) | –
10 | 0.45 | 15 | CC(C)CC(NC(=O)c1cc(COc2ccccc2)ccc1CCC(=O)O)c1cc(F)cc(C(F)(F)F)c1 (centres undefined) | –
11 | 0.26 | 25 | CC(C)CC(NC(=O)c1cc(COc2ccccc2)ccc1CCC(=O)O)c1ccc(F)c(Cl)c1 (centres undefined) | –
12 | 0.13 | 3.2 | COc1cccc(C(CC(C)C)NC(=O)c2cc(COc3cccc(C#N)c3)ccc2CCC(=O)O)c1 (centres undefined) | –
13 | 0.17 | 7.1 | CC(C)CC(NC(=O)c1cc(COc2cccc(C#N)c2)ccc1CCC(=O)O)c1ccc(F)cc1 (centres undefined) | –
14 | 0.76 | 32 | CC(C)CC(NC(=O)c1cc(COc2ccccc2)ccc1CCC(=O)O)c1ccc(C(F)(F)F)cc1 (centres undefined) | –
15 | 0.17 | 16 | Cc1ccc(C(CC(C)C)NC(=O)c2cc(COc3ccccc3)ccc2CCC(=O)O)cc1C (centres undefined) | –
16 | 0.16 | 11 | COc1ccc(C(CC(C)C)NC(=O)c2cc(COc3ccccc3)ccc2CCC(=O)O)cc1C (centres undefined) | –
17 | 0.94 | 230 | Cc1ccccc1C(CC(C)C)NC(=O)c1cc(COc2ccccc2)ccc1CCC(=O)O (centres undefined) | –
18 | 0.3 | 37 | Cc1cccc(C(CC(C)C)NC(=O)c2cc(COc3ccccc3)ccc2CCC(=O)O)c1 (centres undefined) | –
19 | 0.2 | 6.6 | Cc1cccc(C(CC(C)C)NC(=O)c2cc(COc3cccc(C#N)c3)ccc2CCC(=O)O)c1 (centres undefined) | –
20 | 0.3 | 19 | CC(C)CC(NC(=O)c1cc(COc2ccccc2)ccc1CCC(=O)O)c1cc(F)cc(F)c1 (centres undefined) | –
21 | 0.63 | 51 | Cc1ccc(C(CC(C)C)NC(=O)c2cc(COc3ccccc3)ccc2CCC(=O)O)cc1 (centres undefined) | –
22 | 0.11 | 4.2 | Cc1cccc(OCc2ccc(CCC(=O)O)c(C(=O)NC(CC(C)C)c3cc(C)cc(C)c3)c2)c1 (centres undefined) | –
23 | 0.67 | 16 | Cc1ccc(OCc2ccc(CCC(=O)O)c(C(=O)NC(CC(C)C)c3cc(C)cc(C)c3)c2)cc1 (centres undefined) | –
24 | 0.15 | 3.6 | Cc1cc(C)cc(C(CC(C)C)NC(=O)c2cc(COc3cccc(F)c3F)ccc2CCC(=O)O)c1 (centres undefined) | –

Row | Ki [1] [nM] | IC50 [2] [nM] | SMILES | other results
25 | 0.27 | 3.2 | COc1cccc(OCc2ccc(CCC(=O)O)c(C(=O)NC(CC(C)C)c3cc(C)cc(C)c3)c2)c1 (centres undefined) | –
26 | 0.4 | 47 | CC(C)CC(NC(=O)c1cc(COc2ccccc2)ccc1CCC(=O)O)c1ccc(F)c(F)c1 (centres undefined) | –
27 | 0.7 | 53 | CC(C)CC(NC(=O)c1cc(COc2ccccc2)ccc1CCC(=O)O)c1ccc(C(F)(F)F)c(F)c1 (centres undefined) | –
28 | 0.35 | 9.4 | Cc1cc(C)cc(C(CC(C)C)NC(=O)c2cc(COc3ccccc3C#N)ccc2CCC(=O)O)c1 (centres undefined) | –
29 | – | – | Cc1cc(C)cc(C(CC(C)C)NC(=O)c2cc(COc3cccc(C#N)c3)ccc2CCC(=O)O)c1 (centres undefined) | inhibition in vivo at 0.3 mg/kg [3]: 55%; inhibition in vivo at 1 mg/kg [4]: 95%
30 | 0.34 | 5.7 | Cc1cc(C)cc(C(CC(C)C)NC(=O)c2cc(COc3ccc(F)c(F)c3)ccc2CCC(=O)O)c1 (centres undefined) | –
31 | 0.19 | 10 | Cc1cc(C)cc(C(CC(C)C)NC(=O)c2cc(COc3cc(F)cc(F)c3)ccc2CCC(=O)O)c1 (centres undefined) | –
32 | 1.2 | 190 | COc1ccccc1C(CC(C)C)NC(=O)c1cc(COc2ccccc2)ccc1CCC(=O)O (centres undefined) | –
33 | 0.28 | 51 | CC(C)CC(NC(=O)c1cc(COc2ccccc2)ccc1CCC(=O)O)c1ccc(Cl)cc1 (centres undefined) | –
34 | 0.2 | 40 | CC(C)CC(NC(=O)c1cc(COc2ccccc2)ccc1CCC(=O)O)c1cccc(F)c1 (centres undefined) | –
35 | 0.93 | 20 | CC(C)CC(NC(=O)c1cc(COc2ccccc2)ccc1CCC(=O)O)c1ccc(F)cc1 (centres undefined) | –
36 | 0.36 | 59 | COc1ccc(C(CC(C)C)NC(=O)c2cc(COc3ccccc3)ccc2CCC(=O)O)cc1 (centres undefined) | –
37 | 1.4 | 130 | CC(C)CC(NC(=O)c1cc(COc2ccccc2)ccc1CCC(=O)O)c1ccccc1F (centres undefined) | –
38 | 0.13 | 21 | COc1cccc(C(CC(C)C)NC(=O)c2cc(COc3ccccc3)ccc2CCC(=O)O)c1 (centres undefined) | –
39 | 0.1 | 13 | Cc1cc(C)cc(C(CC(C)C)NC(=O)c2cc(COc3ccccc3F)ccc2CCC(=O)O)c1 (centres undefined) | –
40 | 0.44 | 19 | CC(C)CC(NC(=O)c1cc(COc2ccccc2)ccc1CCC(=O)O)c1ccc2c(c1)OCCO2 (centres undefined) | –
41 | 0.2 | 67 | Cc1ccc(C(CC(C)C)NC(=O)c2cc(COc3ccccc3)ccc2CCC(=O)O)cc1F (centres undefined) | –
42 | 0.16 | 18 | Cc1cc(C(CC(C)C)NC(=O)c2cc(COc3ccccc3)ccc2CCC(=O)O)ccc1F (centres undefined) | inhibition in vivo at 0.3 mg/kg [3]: 31%; inhibition in vivo at 1 mg/kg [4]: 73%; Ki [14]: > 10000 nM; Ki [15]: > 10000 nM; Ki [16]: 630 nM
43 | 0.18 | 35 | CC(C)CC(NC(=O)c1cc(COc2ccccc2)ccc1CCC(=O)O)c1cccc(Cl)c1 (centres undefined) | –
44 | 0.39 | 39 | CC(C)CC(NC(=O)c1cc(COc2ccccc2)ccc1CCC(=O)O)c1cccc(C(F)(F)F)c1 (centres undefined) | –
45 | 0.14 | 42 | COc1ccc(C(CC(C)C)NC(=O)c2cc(COc3ccccc3)ccc2CCC(=O)O)cc1F (centres undefined) | –
46 | 1.3 | 59 | Cc1cc(C)cc(C(CC(C)C)NC(=O)c2cc(COc3c(F)cccc3F)ccc2CCC(=O)O)c1 (centres undefined) | –
47 | 0.2 | 2.8 | Cc1cc(C(CC(C)C)NC(=O)c2cc(COc3cccc(C#N)c3)ccc2CCC(=O)O)ccc1F (centres undefined) | –
